From ChEMBL document CHEMBL4354873, “Rationally Designed Small-Molecule Inhibitors Targeting an Unconventional Pocket on the TLR8 Protein-Protein Interface” (J Med Chem, 2020)
The source made the active and inactive calls. The rule behind the calls is not given here.

Columns and labels:
[1] = biological target: T1, Toll-like receptor 8 (Homo sapiens) (UniProt Q9NR97); test: Inhibition of human TLR8 expressed in HEK-Blue cells assessed as inhibition of R848-induced IL-8 mRNA level at 1 uM measured after 8 hrs by Trizol reagent based qRT-PCR analysis; assay type: cell-based
T1 sequence (whole entry): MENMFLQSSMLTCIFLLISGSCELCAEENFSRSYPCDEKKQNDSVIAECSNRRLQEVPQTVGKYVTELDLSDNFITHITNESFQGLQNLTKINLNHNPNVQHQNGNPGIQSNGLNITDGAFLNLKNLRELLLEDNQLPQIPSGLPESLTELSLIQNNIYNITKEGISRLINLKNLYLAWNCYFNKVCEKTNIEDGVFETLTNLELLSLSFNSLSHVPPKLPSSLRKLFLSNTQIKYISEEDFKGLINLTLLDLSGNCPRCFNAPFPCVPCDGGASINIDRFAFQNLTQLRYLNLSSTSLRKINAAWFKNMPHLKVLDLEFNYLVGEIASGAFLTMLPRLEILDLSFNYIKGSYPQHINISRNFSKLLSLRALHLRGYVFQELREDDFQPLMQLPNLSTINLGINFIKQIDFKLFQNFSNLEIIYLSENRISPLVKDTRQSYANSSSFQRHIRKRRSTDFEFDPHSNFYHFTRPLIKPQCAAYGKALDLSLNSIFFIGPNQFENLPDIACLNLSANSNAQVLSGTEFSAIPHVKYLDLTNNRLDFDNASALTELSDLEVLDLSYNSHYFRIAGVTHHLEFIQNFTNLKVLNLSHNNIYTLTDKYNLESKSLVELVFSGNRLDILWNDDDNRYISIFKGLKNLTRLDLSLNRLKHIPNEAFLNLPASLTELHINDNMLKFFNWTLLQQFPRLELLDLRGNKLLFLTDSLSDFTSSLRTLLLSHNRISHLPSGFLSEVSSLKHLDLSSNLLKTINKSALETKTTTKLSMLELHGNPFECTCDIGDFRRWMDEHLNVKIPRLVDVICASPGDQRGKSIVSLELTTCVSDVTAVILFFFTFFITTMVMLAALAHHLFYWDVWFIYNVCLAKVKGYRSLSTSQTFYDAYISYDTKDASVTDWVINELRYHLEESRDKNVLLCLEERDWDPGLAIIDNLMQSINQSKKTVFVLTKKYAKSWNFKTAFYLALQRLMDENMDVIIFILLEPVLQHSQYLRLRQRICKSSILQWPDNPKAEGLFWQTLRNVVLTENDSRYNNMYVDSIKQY
How it was run: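 RT-qPCR: HEK-Blue TLR8 cells seeded at 1 × 10⁶/well and grown 24 h, then switched to serum-free medium. Treated with R848 4 µg/mL ± compound 1 µM for 8 h. Total RNA extracted with TRIzol, reverse transcribed, TNF-α and IL-8 mRNA quantified. Three independent biological replicates, mean ± s.d.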

[2] = biological target: Toll-like receptor 3 (Homo sapiens) (UniProt O15455); test: Inhibition of human TLR3 expressed in HEK-Blue cells assessed as inhibition of poly(I/C)-induced NF-kappaB activation at 20 uM measured after 24 hrs by quanti-blue based SEAP reporter gene assay; assay type: cell-based
Chain of Toll-like receptor 3 (Homo sapiens) (O15455 whole entry): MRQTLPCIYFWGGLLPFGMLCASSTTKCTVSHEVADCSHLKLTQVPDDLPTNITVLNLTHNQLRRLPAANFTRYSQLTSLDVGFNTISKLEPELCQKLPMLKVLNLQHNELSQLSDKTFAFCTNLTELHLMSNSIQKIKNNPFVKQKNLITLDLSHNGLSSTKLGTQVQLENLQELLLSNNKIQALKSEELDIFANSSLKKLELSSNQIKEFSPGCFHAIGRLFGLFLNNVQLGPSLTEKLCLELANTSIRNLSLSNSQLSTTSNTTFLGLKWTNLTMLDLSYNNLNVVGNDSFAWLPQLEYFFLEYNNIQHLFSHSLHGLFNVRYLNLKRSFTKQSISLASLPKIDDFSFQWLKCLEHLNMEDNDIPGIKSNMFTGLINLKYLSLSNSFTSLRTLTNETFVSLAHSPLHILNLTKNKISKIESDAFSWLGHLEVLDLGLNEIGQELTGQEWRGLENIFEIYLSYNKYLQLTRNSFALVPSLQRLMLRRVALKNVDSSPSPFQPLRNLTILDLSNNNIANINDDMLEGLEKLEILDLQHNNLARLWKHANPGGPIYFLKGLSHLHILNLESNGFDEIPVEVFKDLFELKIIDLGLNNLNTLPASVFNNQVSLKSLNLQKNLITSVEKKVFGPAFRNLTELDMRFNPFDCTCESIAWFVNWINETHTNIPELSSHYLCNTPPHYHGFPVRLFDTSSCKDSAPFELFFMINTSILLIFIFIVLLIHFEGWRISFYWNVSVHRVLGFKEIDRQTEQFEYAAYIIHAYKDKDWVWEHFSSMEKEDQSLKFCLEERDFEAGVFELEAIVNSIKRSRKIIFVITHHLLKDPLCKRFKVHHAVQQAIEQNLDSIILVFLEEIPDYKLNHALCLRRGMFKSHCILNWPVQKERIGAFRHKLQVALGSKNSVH
How it was run: (§1)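 HEK-Blue SEAP format: 4 × 10⁴ cells/well in DMEM with ligand plus compound, 24 h at 37 °C. Supernatant mixed with QUANTI-Blue up to 1 h, then A620 read. Ligands: Pam3CSK4 100 ng/mL (TLR1/2), Pam2CSK4 100 ng/mL (TLR2/6), poly(I:C) 5 µg/mL (TLR3), LPS 20 ng/mL (TLR4), flagellin 50 ng/mL (TLR5), R848 1 µg/mL (TLR7), R848 2 µg/mL (TLR8), ODN2006 0.5 µM (TLR9). Mean ± s.d.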

[3] = biological target: T1, Toll-like receptor 8 (Homo sapiens); test: Inhibition of TLR8 in human PBMC assessed as reduction in R848-induced TNFalpha production measured after 24 hrs by ELISA
How it was run: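 PBMCs from healthy donors isolated by density gradient centrifugation and cultured at once at 3 × 10⁶ cells/mL in RPMI 1640. Cells received R848 and varying compound concentrations for 24 h. Supernatants spun 10 min at 4 °C, frozen at −80 °C, and TNF-α measured by ELISA.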

[4] = biological target: Toll-like receptor 1/2 (Homo sapiens) (UniProt O60603+Q15399); test: Inhibition of human TLR1/2 expressed in HEK-Blue cells assessed as inhibition of Pam3CSK4-induced NF-kappaB activation at 20 uM measured after 24 hrs by quanti-blue based SEAP reporter gene assay; assay type: cell-based; how it was run: as §1
Toll-like receptor 8 = biological target: T2, Toll-like receptor 8 (Homo sapiens, UniProt Q9NR97); test: Binding affinity to human TLR8 ectodomain by isothermal titration calorimetry
T2 sequence (Q9NR97 whole entry): T1 sequence (whole entry)
How it was run: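 ITC at 298 K in 25 mM MES pH 5.5, 0.20 M NaCl, 5% DMSO. The protein was the human TLR8 ectodomain (residues 27–827). 100 µM compound was titrated into 10 µM hTLR8 as one 0.4 µL injection followed by 18 × 2 µL injections, 120 s apart. Integrated peaks were fitted for Kd.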

[5] = biological target: T1, Toll-like receptor 8 (Homo sapiens); test: Inhibition of human TLR8 expressed in HEK-Blue cells assessed as inhibition of ssRNA06-induced NF-kappaB activation measured after 24 hrs by quanti-blue based SEAP reporter gene assay; assay type: cell-based
How it was run: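 HEK-Blue TLR8 cells, 4 × 10⁴/well, stimulated with ssRNA06 in the presence of varying compound concentrations for 24 h at 37 °C. SEAP read with QUANTI-Blue at 620 nm. Normalized so ligand-treated cells are 100% activation and untreated cells 0%.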

`CSc1nnc(CCCO)n1-c1cc(C)c(C)c(C)c1` was tested, and the inhibition [1] was “Active”, the inhibition [2] was “inactive” and the inhibition [3] was “Dose-dependent effect”. The inhibition [4] was “inactive”, the Kd (Toll-like receptor 8) was 225 nM and the inhibition [5] was “Dose-dependent effect”.
